Tests used:
[1] = Displacement of [3H]muscimol from GABAA receptor in Sprague-Dawley rat brain synaptic membranes after 60 mins by Topcount scintillation counting method
How it was run: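 Synaptic membranes from male SPRD rat cortex and central hemispheres, washed four times (50 mM Tris-HCl pH 7.4, 48,000g, 4 °C). Membranes (70–80 µg protein) incubated with [3H]muscimol (5 nM final) and graded compound concentrations, 60 min, 0 °C. GF/C filtration, scintillation counting. Non-specific binding with 1.0 mM GABA. Triplicates, ≥3 experiments. IC50 converted to Ki (modified Cheng–Prusoff); mean pKi ± SEM.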

[2] = Ionization constant, pKa of the compound in methanol by diode array detection method; assay type: physicochemical
[3] = Ionization constant, pKa of the compound in KCl at pH 1.8 by potentiometric titration method; assay type: physicochemical
How it was run: (§1)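 Potentiometric titration of about 1 mM aqueous compound, ionic strength 0.15 M KCl. Solution acidified to pH 1.8 with 0.5 N HCl, then titrated with standardized 0.5 N KOH to pH 12.2 at 25 °C under argon. pKa taken as mean of four titrations.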

[4] = Ionization constant, pKa of the compound; assay type: physicochemical; how it was run: as §1

pKi [1]	SMILES	Ki [1] [µM]	pKa [2]	pKa [3]	pKa [4]
	Oc1cc(C2CCNCC2)[nH]n1	> 100	6.7		
	Cn1nc(O)c(CCN)n1	> 100		5.92	
	On1cc(C2CCNCC2)cn1	10			5.4
5.62	Oc1nnn(C2CCNCC2)c1Cc1ccc2ccccc2c1	2.4			
	Oc1nn(C2CCNCC2)nc1CCC(c1ccccc1)c1ccccc1	> 100			
5.8	Oc1nnn(C2CCNCC2)c1CCC(c1ccccc1)c1ccccc1	1.6			
5.49	Oc1nn(C2CCNCC2)nc1Cc1ccc2ccccc2c1	3.3			
	Oc1cnn(C2CCNCC2)n1	> 100		6.36	

SMILES	pKi [1]	Ki [1] [µM]	pKa [2]	pKa [3]	pKa [4]
Oc1cn(C2CCNCC2)nn1	4.26	55		6.51	
NCCc1nsnc1O	4.13	75		4.54	
